Most compounds without a hit are left out; they make up all but 2% or so of the library.
CHRM5 PAM = human M5 muscarinic receptor positive allosteric modulators, primary screen, CHO-K1 cells, Fluo-8 calcium fluorescence; 0.3% of 360,000 active; CHO-K1 hM5, ACh EC20 PAM; 0% = ACh EC20, 100% = ACh EC100; Muscarinic acetylcholine receptor M5 (Homo sapiens), P08912; AID 624038, 2012; activation, % at 3 µM;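 active = activation above the run cutoff, the mean activation of all test compounds plus 3 SD, cut at about 18% in these data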
Target sequence (P08912 whole entry, looked up): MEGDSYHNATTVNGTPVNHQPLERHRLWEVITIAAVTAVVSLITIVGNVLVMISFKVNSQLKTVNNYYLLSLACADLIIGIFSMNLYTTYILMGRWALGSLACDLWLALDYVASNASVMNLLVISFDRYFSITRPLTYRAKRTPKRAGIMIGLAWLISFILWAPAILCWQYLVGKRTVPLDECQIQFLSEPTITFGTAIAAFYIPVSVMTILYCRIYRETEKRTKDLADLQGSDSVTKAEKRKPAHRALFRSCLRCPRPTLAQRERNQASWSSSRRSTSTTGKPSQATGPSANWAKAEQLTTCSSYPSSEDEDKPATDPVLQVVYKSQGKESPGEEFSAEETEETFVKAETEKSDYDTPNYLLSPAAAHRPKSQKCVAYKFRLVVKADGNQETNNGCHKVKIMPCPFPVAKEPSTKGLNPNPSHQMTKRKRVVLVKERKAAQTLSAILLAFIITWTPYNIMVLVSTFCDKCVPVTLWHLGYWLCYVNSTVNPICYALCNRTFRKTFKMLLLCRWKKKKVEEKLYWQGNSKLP
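System: CHO-K1 cell line with stable human muscarinic M5 receptor expression | Also added: EC20 acetylcholine as agonist stimulus | Compound: One concentration, 3 µM final (nominal) | Timing: Fluo-8 loading 80 min at 37 °C plus 30 min room temperature | Measured by: Fluo-8 calcium dye fluorescence, kinetic read | Read-out basis: % activation, ACh-normalized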
CHRM5 antagonist = human M5 muscarinic receptor antagonists, primary screen, CHO cells, Fluo-8 calcium fluorescence; Muscarinic acetylcholine receptor M5 (Homo sapiens), P08912; 0.59% of 360,000 active; inhibition, % at 3 µM; CHO-hM5 cells, ACh EC80;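 active = inhibition above a per-plate cutoff, the mean of that plate's test compounds plus 3 SD, cut at about 27% in these data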;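 also: 0% = acetylcholine EC80 with DMSO and 100% = DMSO without agonist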
CHRM1 antagonist = human M1 muscarinic receptor antagonists, primary screen, CHO-K1 cells, Fluo-8 calcium fluorescence, 1536-well | CHO-K1 hM1, ACh EC80 antagonist | 1.3% of 360,000 active | inhibition, % at 3 µM | Muscarinic acetylcholine receptor M1 (Homo sapiens), P11229;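 active = percent inhibition above its own plate's cutoff, namely the mean of that plate's compound wells plus 3 SD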;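 also: peak over basal fluorescence ratio during 140 s after agonist addition; 0% = ACh EC80 plus DMSO and 100% = DMSO alone without agonist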
CHRM1 PAM = human M1 muscarinic receptor positive allosteric modulators, primary screen, CHO-K1 cells, Fluo-8 calcium fluorescence, 1536-well. Muscarinic acetylcholine receptor M1 (Homo sapiens), P11229. activation, % at 3 µM. CHO-K1 hM1, ACh EC20; 0% = ACh EC20, 100% = maximal ACh. 0.088% of 360,000 active; in the data active = activation above about 19%, passing the limit was not always enough
M5 ag = human M5 muscarinic receptor agonists, primary screen, CHO-K1 cells, Fluo-8 calcium fluorescence; Muscarinic acetylcholine receptor M5 (Homo sapiens), P08912; CHO-K1 hM5 cells; 0% DMSO wells, 100% maximal acetylcholine response; activation, % at 3 µM; 0.19% of 360,000 active; AID 624037, 2012;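 active = activation above the run's mean over test compounds plus 3 SD, cut at about 23% in these data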;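 also: signal is peak over basal fluorescence ratio across the kinetic read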
CHRM1 agonist = human M1 muscarinic receptor agonists, primary screen, Fluo-8 calcium fluorescence, CHO-K1 cells, HTS | 0.33% of 360,000 active | CHO-K1 hM1, agonist mode; 0% DMSO, 100% acetylcholine EC100 | AID 588814, 2011 | activation, % at 3 µM | Muscarinic acetylcholine receptor M1 (Homo sapiens), P11229;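 active = activation above the run's mean compound activation plus 3 SD, cut at about 16% in these data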;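 also: peak over basal fluorescence ratio within a 140 s kinetic read after compound addition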
The depositor's hits bear a star; · = no result shown.

SMILES	CHRM5 PAM	CHRM5 antagonist	CHRM1 antagonist	CHRM1 PAM	M5 ag	CHRM1 agonist
Cc1cccc(NC(=S)N(CCN(C)C)Cc2cc3cc(C)ccc3[nH]c2=O)c1	8	0	3	1	20	-5
CCCc1nnc(NC(=O)CCC(=O)N2CCN(Cc3ccc(F)cc3)CC2)s1	1	-11	-7	7	-6	1
CC1=C(C(=O)N2CCCCCC2)CC(CC(=O)NCCN2CCOCC2)C(=O)N1Cc1ccc(F)cc1 (stereo not given)	-6	-1	·	·	0	·
CCOC(=O)/C(C#N)=C/C=C1\C=Cc2ccccc2N1CC	-8	1	0	6	2	-11
CN(C)C(CNC(=O)c1ccc(NC(=O)CC#N)cc1)c1ccccc1 (stereo not given)	-2	15	30*	-20	-20	-8
COc1cc(/C=C2\SC(=S)N(NC(=O)c3cccnc3)C2=O)ccc1O	-4	2	27*	-7	12	2
CN1C[C@@H]2C(c3ccc(C(F)(F)F)cc3)C3(c4cccnc4)CC2(C3)[C@H]1c1ccccc1 (stereo not given in full)	0	-2	32*	-32	-12	-10
COc1cccc(-c2cnc(NCc3cc(Cl)ccc3O)n2C)c1	-8	10	32*	-27	-6	-6
Cc1ccc(Cl)cc1NC(=S)NCCCSC1CCCCC1	-19	19	37*	-15	-2	-4
COc1ccccc1C(c1c(N)n(C)c(=O)n(C)c1=O)C(C)[N+](=O)[O-] (stereo not given)	-15	28*	6	3	-8	-2
O=C(O)c1ccc(N(Cc2ccccc2)S(=O)(=O)c2ccccc2)cc1	-2	2	16	-7	-1	-4
COc1ccc(CC(=O)Nc2cccc(-c3nnc(-c4ccc(C)cc4)o3)c2)cc1OC	-5	-3	5	-1	4	-3
COc1cccc(-c2cnc(C(O)c3ccc(Cl)c(Cl)c3)[nH]2)c1 (stereo not given)	1	7	1	-3	4	3
O=C1NC[C@@H](Cc2ccc(O)cc2)N(CCc2cc(C(F)(F)F)cc(C(F)(F)F)c2)C1=O	-4	-2	·	·	1	·
Cc1ccc(C(=O)N/N=C/c2cccnc2)cc1Cl	-1	5	-20	21	0	-1
COc1ccc(-n2nnnc2C(c2ccccc2OC(F)(F)F)N2CCN(C/C=C/c3ccccc3)CC2)cc1 (stereo not given)	-19	5	-3	-14	-6	-5
CN1CCCCC1CCN1c2ccccc2Sc2ccc(S(C)=O)cc21 (stereo not given)	-18	98*	99*	-25	-2	-8
CCOc1ccc(C(=O)Nc2cc(-c3nc4ccccc4[nH]3)ccc2Cl)cc1[N+](=O)[O-]	-15	38*	37*	-13	3	1
CC(C)C[C@H](NC(=O)/C=C/[C@H]1O[C@@H](n2ccc(=O)[nH]c2=O)[C@H](O)[C@@H]1O)C(=O)O	2	9	-14	7	2	17*
CCCCOc1ccc(C(O)C(CN2CCOCC2)c2ccccc2)cc1 (stereo not given)	-2	7	-11	3	-11	-5
Cc1ccc(NS(=O)(=O)c2cc([N+](=O)[O-])ccc2NNC(=S)Nc2cc(C)ccc2C)c(C)c1	-19	37*	16	-5	0	3
C[C@H]1CN([C@@H](C)CO)C(=O)CCCn2cc(nn2)CO[C@@H]1CN(C)C(=O)Nc1ccc(F)cc1	-2	1	-3	2	2	-2
CCOC(=O)c1cc(C)n(CCc2ccccc2)c1C	6	-7	-32	5	-6	-3
C#CCOCCOCCOCCNc1nc(N2CCN(C(=O)CCCCCCCCCCNC(=O)Cn3cc(CCCCCN)nn3)CC2)nc(N2CCN(C(=O)CCCCCCCCCCNC(=O)Cn3cc(CCCCCN)nn3)CC2)n1	-1	12	39*	-35	-10	-7
COc1ccc(NC2=C(Cl)C(=O)N(c3ccccc3)C2=O)c(OC)c1	-1	-3	1	8	2	-2
SMILES	CHRM5 PAM	CHRM5 antagonist	CHRM1 antagonist	CHRM1 PAM	M5 ag	CHRM1 agonist
O=C1c2cccc3c(O)ccc(c23)C(=O)N1Cc1ccccc1	-34	56*	70*	-28	173*	262*
CC(C)c1cccc(C(C)C)c1OCCCCN1CCCC1	-11	9	33*	-27	-7	-8
Cn1c(-c2ccc3c(c2)OCO3)cnc1NCc1cccc(O)c1	10	3	29*	-35	-10	-16
CCN(c1ccccc1)S(=O)(=O)c1ccc(C(=O)N2CCN(c3ccccc3F)CC2)cc1	-1	0	17	-12	-2	-7
COc1ccccc1N1C[C@@H]2C[C@@H](c3ccco3)N3CCC[C@@]23C1=O	-2	0	0	3	-5	-16
COc1cc(F)ccc1-c1csc(C(O)c2ccc(F)cc2)n1 (stereo not given)	0	-12	-8	1	-3	-4
OC(CSc1ccccc1)CN1CCN(c2ccc(Cl)cc2)CC1 (stereo not given)	0	4	-12	0	-1	15
CCN(CCn1cccn1)C(=O)CCc1nnc(-c2ccc3c(c2)OCO3)o1	22*	-6	-11	9	0	-4
CCc1nonc1NC(=O)c1oc2cc(C)c(C)cc2c1C	13	-5	-20	15	13	0
CC1CCCCN1C(=O)CSc1nc2ccccc2[nH]1 (stereo not given)	4	-1	9	-4	2	-4
C#Cc1ccc([C@H]2C=C(C(=O)NCc3ccccc3)O[C@@H](OCC)[C@@H]2CCCO)cc1	-40	34*	63*	-40	-11	-14
CCOC(=O)C1=C(N)Oc2c(oc(CO)cc2=O)C1c1ccc(Cl)cc1 (stereo not given)	18*	-2	14	-2	3	1
COc1cccc(-c2c(C(=O)N/N=C(\C)c3cccs3)nnn2-c2nonc2N)c1	6	-5	-2	16	12	34*
Cc1cc(C)c2cc(C#N)c(NCCCN)nc2c1	6	-8	·	·	-1	·
COCCOc1nc2ccccc2nc1C	30*	5	9	-2	-3	-2
CCN=C(NCC)SC1CC(=O)N(c2cccc(OCC)c2)C1=O (stereo not given)	-19	28*	44*	-12	5	2
